Laboratory results taken from ChEMBL document CHEMBL3352332, “Synthesis and SAR study of novel anticancer and antimicrobial naphthoquinone amide derivatives” (Bioorg Med Chem Lett, 2014).
Converted amounts (≈) assume the structure as drawn. The source made the active and inactive calls. The calls are words filed in the database; no cut-off is given here.

Key:
Staphylococcus aureus [1] = experiment: Antibacterial activity against methicillin-resistant Staphylococcus aureus by NCCLS method; format: functional
Pseudomonas aeruginosa = experiment: Antibacterial activity against Pseudomonas aeruginosa MTCC 201 at 100 ug/well after 24 hrs by well diffusion assay; format: functional
Method in brief: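 17 h bacterial cultures swabbed onto Mueller Hinton agar; after 10 min wells were cut with a cork borer and loaded with compound from a 10 mg/mL stock, with a DMSO control. Plates were held at 37 °C for 24 h, and susceptibility was read as the diameter of the zone of inhibition in mm.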

Staphylococcus aureus [2] = experiment: Antibacterial activity against methicillin-resistant Staphylococcus aureus at 100 ug/well after 24 hrs by well diffusion assay; format: functional; conditions: for zone of inhibition at 100 µg/disc: read-out: DIZ
Method in brief: (§1)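 Agar well diffusion on Mueller Hinton agar: 17 h cultures swabbed over the surface, wells cut with a cork borer after 10 min. Each well loaded with 10 µl of a 10 mg/mL DMSO stock (100 µg/well), with a DMSO control well. Plates incubated at 37 °C for 24 h. Zone of inhibition diameter measured in mm.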

Candida albicans [3] = experiment: Antifungal activity against fluconazole-resistant Candida albicans at 100 ug/well after 24 hrs by well diffusion assay; format: functional; conditions: for zone of inhibition at 100 µg/disc: read-out: DIZ; method in brief: as §1
HeLa = experiment: Cytotoxicity against human HeLa cells assessed as reduction in cell viability after 48 hrs by MTT assay; format: functional, cell-based
SAS = experiment: Cytotoxicity against human SAS cells assessed as reduction in cell viability after 48 hrs by MTT assay; format: functional, cell-based
Candida albicans [4] = experiment: Antifungal activity against fluconazole-resistant Candida albicans by NCCLS method; format: functional

Compound | MIC (Staphylococcus aureus [1]) [µg/mL] | diameter of the inhibition zone (DIZ) (Pseudomonas aeruginosa) | zone of inhibition at 100 µg/disc (Staphylococcus aureus [2]) [mm] | diameter of the inhibition zone (DIZ) (Candida albicans [3]) | IC50 (HeLa) [µM] | IC50 (SAS) [µM] | MIC (Candida albicans [4]) [µg/mL] | zone of inhibition at 100 µg/disc (Candida albicans [3]) [mm] | zone of inhibition at 100 µg/disc (Pseudomonas aeruginosa; MTCC 201, 24 h, read-out: DIZ) [mm] | diameter of the inhibition zone (DIZ) (Staphylococcus aureus [2])
COC(=O)[C@H](C)NC(=O)CSC1=CC(=O)c2cccc(OC)c2C1=O | 7.8 (≈ 21.5 µM) | inactive | 15 | inactive | – | – | – | – | – | –
COC(=O)[C@@H](NC(=O)CSC1=CC(=O)c2cccc(OC)c2C1=O)C(C)C | 15.6 (≈ 39.9 µM) | inactive | 15 | – | > 100 | 45 | 15.6 (≈ 39.9 µM) | 12 | – | –
COC(=O)[C@H](Cc1ccccc1)NC(=O)CSC1=C(C)C(=O)c2ccccc2C1=O | 15.6 (≈ 36.8 µM) | inactive | 13 | – | – | – | 15.6 (≈ 36.8 µM) | 16 | – | –
COC(=O)[C@H](CC(C)C)NC(=O)CSC1=C(C)C(=O)c2ccccc2C1=O | 15.6 (≈ 40.1 µM) | inactive | 18 | – | – | – | 15.6 (≈ 40.1 µM) | 20 | – | –
CC1=CC(=O)c2ccccc2C1=O [MENADIONE] | 15.6 (≈ 90.6 µM) | inactive | 11 | – | 18 | 14 | 15.6 (≈ 90.6 µM) | 11 | – | –
COC(=O)CCCNC(=O)CSC1=C(OC)C(=O)c2ccccc2C1=O | 15.6 (≈ 41.3 µM) | inactive | 26 | – | 24 | 24.5 | 15.6 (≈ 41.3 µM) | 26 | – | –
CN[C@@H]1[C@H](O[C@H]2[C@H](O[C@H]3[C@H](O)[C@@H](O)[C@H](N=C(N)N)[C@@H](O)[C@@H]3N=C(N)N)O[C@@H](C)[C@]2(O)C=O)O[C@@H](CO)[C@H](O)[C@H]1O [STREPTOMYCIN] | 3.9 (≈ 6.71 µM) | – | 24 | inactive | – | – | – | – | 13 | –
O=C1C=CC(=O)c2c(O)cccc21 | – | inactive | – | inactive | – | – | – | – | – | inactive
COC(=O)[C@H](C)NC(=O)CSC1=C(OC)C(=O)c2ccccc2C1=O | 62.5 (≈ 172 µM) | inactive | 19 | – | 39 | 14 | 62.5 (≈ 172 µM) | 26 | – | –
COC(=O)[C@H](C)NC(=O)CSC1=C(C)C(=O)c2cccc(OC)c2C1=O | 125 (≈ 331 µM) | inactive | 18 | – | – | – | 125 (≈ 331 µM) | 18 | – | –
COC(=O)[C@H](CC(C)C)NC(=O)CSC1=CC(=O)c2cccc(OC)c2C1=O | 7.8 (≈ 19.2 µM) | inactive | 11 | – | – | – | 7.8 (≈ 19.2 µM) | 12 | – | –
CC[C@H](C)[C@H](NC(=O)CSC1=CC(=O)c2cccc(OC)c2C1=O)C(=O)OC | 15.6 (≈ 38.5 µM) | inactive | 19 | – | 94.5 | 63 | 15.6 (≈ 38.5 µM) | 15 | – | –
CC[C@H](C)[C@H](NC(=O)CSC1=C(OC)C(=O)c2ccccc2C1=O)C(=O)OC | 7.8 (≈ 19.2 µM) | inactive | 15 | – | 82 | 60 | 7.8 (≈ 19.2 µM) | 12 | – | –
COC(=O)[C@H](Cc1ccccc1)NC(=O)CSC1=C(OC)C(=O)c2ccccc2C1=O | 62.5 (≈ 142 µM) | inactive | 14 | inactive | – | – | – | – | – | –
COC(=O)CCCNC(=O)CSC1=C(C)C(=O)c2ccccc2C1=O | 15.6 (≈ 43.2 µM) | inactive | 13 | – | – | – | 15.6 (≈ 43.2 µM) | 12 | – | –
O=C1C=C(O)C(=O)c2ccccc21 [LAWSONE] | 125 (≈ 718 µM) | inactive | 12 | – | > 100 | > 100 | 250 (≈ 1440 µM) | 14 | – | –
COC(=O)CCCNC(=O)CSC1=C(C)C(=O)c2cccc(OC)c2C1=O | 15.6 (≈ 39.9 µM) | inactive | 20 | – | – | – | 15.6 (≈ 39.9 µM) | 21 | – | –

Compound | MIC (Staphylococcus aureus [1]) [µg/mL] | diameter of the inhibition zone (DIZ) (Pseudomonas aeruginosa) | zone of inhibition at 100 µg/disc (Staphylococcus aureus [2]) [mm] | diameter of the inhibition zone (DIZ) (Candida albicans [3]) | IC50 (HeLa) [µM] | IC50 (SAS) [µM] | MIC (Candida albicans [4]) [µg/mL] | zone of inhibition at 100 µg/disc (Candida albicans [3]) [mm] | zone of inhibition at 100 µg/disc (Pseudomonas aeruginosa; MTCC 201, 24 h, read-out: DIZ) [mm] | diameter of the inhibition zone (DIZ) (Staphylococcus aureus [2])
COC(=O)CNC(=O)CSC1=CC(=O)c2cccc(OC)c2C1=O | 3.9 (≈ 11.2 µM) | inactive | 19 | – | > 100 | > 100 | 7.9 (≈ 22.6 µM) | 19 | – | –
COC(=O)[C@H](Cc1ccccc1)NC(=O)CSC1=C(C)C(=O)c2cccc(OC)c2C1=O | 125 (≈ 276 µM) | inactive | 15 | – | > 100 | 56.5 | 125 (≈ 276 µM) | 13 | – | –
COC(=O)[C@H](CC(C)C)NC(=O)CSC1=C(C)C(=O)c2cccc(OC)c2C1=O | 7.8 (≈ 18.6 µM) | inactive | 21 | – | > 100 | 78.5 | 7.8 (≈ 18.6 µM) | 25 | – | –
COC(=O)[C@H](Cc1ccccc1)NC(=O)CSC1=CC(=O)c2cccc(OC)c2C1=O | 7.8 (≈ 17.7 µM) | inactive | 15 | – | 58 | 40 | 7.8 (≈ 17.7 µM) | 17 | – | –
COC(=O)CCCNC(=O)CSC1=CC(=O)c2cccc(OC)c2C1=O | – | inactive | 12 | inactive | – | – | – | – | – | –
COC(=O)CNC(=O)CSC1=C(C)C(=O)c2cccc(OC)c2C1=O | 125 (≈ 344 µM) | inactive | 20 | – | – | – | 125 (≈ 344 µM) | 21 | – | –
COC(=O)CNC(=O)CSC1=C(C)C(=O)c2ccccc2C1=O | 15.6 (≈ 46.8 µM) | inactive | 23 | – | – | – | 15.6 (≈ 46.8 µM) | 22 | – | –
CC[C@H](C)[C@H](NC(=O)CSC1=C(C)C(=O)c2cccc(OC)c2C1=O)C(=O)OC | – | inactive | – | inactive | – | – | – | – | – | inactive
COC(=O)[C@@H](NC(=O)CSC1=C(C)C(=O)c2cccc(OC)c2C1=O)C(C)C | 15.6 (≈ 38.5 µM) | inactive | 12 | – | – | – | 7.8 (≈ 19.2 µM) | 13 | – | –
CC[C@H](C)[C@H](NC(=O)CSC1=C(C)C(=O)c2ccccc2C1=O)C(=O)OC | 15.6 (≈ 40.1 µM) | inactive | 16 | – | – | – | 15.6 (≈ 40.1 µM) | 19 | – | –
COC(=O)[C@H](CC(C)C)NC(=O)CSC1=C(OC)C(=O)c2ccccc2C1=O | 7.8 (≈ 19.2 µM) | inactive | 21 | – | 63 | 25.5 | 62.5 (≈ 154 µM) | 19 | – | –
COC(=O)[C@@H](NC(=O)CSC1=C(C)C(=O)c2ccccc2C1=O)C(C)C | 15.6 (≈ 41.6 µM) | inactive | 19 | – | 20 | 16 | 15.6 (≈ 41.6 µM) | 19 | – | –
OC(Cn1cncn1)(Cn1cncn1)c1ccc(F)cc1F | – | inactive | – | inactive | – | – | – | – | – | inactive
COC(=O)[C@H](C)NC(=O)CSC1=C(C)C(=O)c2ccccc2C1=O | 15.6 (≈ 44.9 µM) | inactive | 23 | – | – | – | 15.6 (≈ 44.9 µM) | 26 | – | –
COC(=O)[C@@H](NC(=O)CSC1=C(OC)C(=O)c2ccccc2C1=O)C(C)C | 15.6 (≈ 39.9 µM) | inactive | 18 | – | 93.5 | 56 | 15.6 (≈ 39.9 µM) | 20 | – | –
CC1=CC(=O)c2c(O)cccc2C1=O [PLUMBAGIN] | 125 (≈ 664 µM) | inactive | 12 | – | 25.5 | 3 | 125 (≈ 664 µM) | 12 | – | –
COC(=O)CNC(=O)CSC1=C(OC)C(=O)c2ccccc2C1=O | 15.6 (≈ 44.7 µM) | inactive | 17 | – | 77.5 | 12 | 15.6 (≈ 44.7 µM) | 16 | – | –
